Measured values reported in paper PMC10259527 (International Journal of Nanomedicine, 2023).

Experiments:
[1] = In vivo toxicity in the hepatic AE mouse model; parameters: species or system C57BL/6J mice; settings: oral 100 mg/kg once daily for 30 days; for Histopathology of liver parenchyma surrounding the metacestodes: H&E
In short: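 Female C57BL/6J mice were infected by portal-vein protoscolex injection. At 3 months, after ultrasound-confirmed metacestode growth, mice (n = 8/group) got oral gavage at 100 mg/kg daily for 30 days, dosed with 0.5% CMC suspensions or CMC alone. Sham-operated uninfected mice got portal saline. Afterwards, retro-orbital blood was drawn under isoflurane. Plasma (2000 g, 15 min, 4°C; stored −20°C) was assayed for ALT/AST on an automatic biochemical analyzer.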

[2] = Cytotoxicity assay; format: cell-based; settings: human, HepG2 cells
In short: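 HepG2 cells were seeded at 5×10^3/well. Treatment ran 48 h at 37°C, 5% CO2: free compound at 10–50 μM, nanoparticle form at 10–100 μM. Controls got vehicle only (0.1% v/v DMSO or deionized water). Viability was read by CCK-8 and normalized to vehicle controls, mean ± SEM.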

[3] = Biodistribution by ex vivo fluorescence imaging of major organs; format: in vivo, BALB/c nude mice; settings: Cy5.5-labeled, single oral 25 mg/kg, mice
In short: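 Female BALB/c nude mice, acclimated 1 week and fasted 12 h overnight with water, got one oral dose of 25 mg/kg (by parent mass). Cy5.5-labeled nanoparticles were given in PBS; Cy5.5-labeled free compound as an H2O/DMSO (40:1) suspension. Four mice per group were killed at 2, 4, 6, 8 and 24 h. Heart, liver, lungs, spleen and kidneys were PBS-washed and imaged ex vivo for fluorescence. Liver intensity was quantified (n = 4, mean ± SEM).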

[4] = In vivo pharmacokinetic study; parameters: species or system BALB/c mice; settings: BALB/c, mouse, plasma
In short: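 BALB/c mice (5–6 weeks, 20 ± 2 g; n = 6 per time point, 3 male + 3 female) got one IV dose (5 mg/kg) or oral gavage (100 mg/kg). Free compound was given in 5% DMSO/10% solutol HS-15/85% (20% hydroxypropyl-β-cyclodextrin in saline). Tail-vein blood was taken at 0.08–48 h and plasma separated at 2000 g, 15 min. Concentrations were measured by LC–MS/MS; parameters came from non-compartmental analysis.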

| SMILES | Histopathology of liver parenchyma surrounding the metacestodes [1] | Liver transaminases (mean ALT and AST values) ([1]; compared to shamed individuals) | CC50 at 48 h [2] | Decrease of fluorescence intensity in the liver from 8 h to 24 h [3] | AUC(0-inf) ([4]; both, iv, 5 mg/kg) | AUC(0-t) ([4]; both, iv, 5 mg/kg) | Cmax ([4]; both, iv, 5 mg/kg) | Tmax ([4]; both, iv, 5 mg/kg) | Vd ([4]; both, iv, 5 mg/kg) | clearance ([4]; both, iv, 5 mg/kg) | half-life ([4]; both, iv, 5 mg/kg) | bioavailability ([4]; both, oral, 100 mg/kg) | AUC(0-inf) ([4]; both, po, 100 mg/kg) | AUC(0-t) ([4]; both, po, 100 mg/kg) | Cmax ([4]; both, po, 100 mg/kg) | Tmax ([4]; both, po, 100 mg/kg) | half-life ([4]; both, po, 100 mg/kg) | half-life ([4]; female, po, 100 mg/kg) | half-life ([4]; male, po, 100 mg/kg) |
| --- | --- | --- | --- | --- | --- | --- | --- | --- | --- | --- | --- | --- | --- | --- | --- | --- | --- | --- | --- |
| CCCSc1ccc2nc(NC(=O)OC)[nH]c2c1 [albendazole, reference compound] | inflammatory infiltrate, fibroplastic proliferation, and hepatocellular necrosis | – | – | – | – | – | – | – | – | – | – | – | – | – | – | – | – | – | – |
| CCCNCC(O)Cn1c2ccc(Cl)cc2c2cc(Cl)ccc21 (centres unmarked) [Compound H1402, 1-(3,6-dichloro-9H-carbazol-9-yl)-3-(propylamino)propan-2-ol] | inflammatory infiltrate, fibroplastic proliferation, and hepatocellular necrosis | various degrees of increase | 14.9 µM | 49.9% | 7.6 µM·h | 7.5 µM·h | 2.6 µM | 0.083 h | 19 L/kg | 32 mL/min/kg | 7 h | 69.8% | 128 µM·h | 104 µM·h | 4.4 µM | 6 h | 17.5 h | 24.6 h | 10.4 h |
